For 31 compounds, IC50 results are on record in ChEMBL document CHEMBL1157137, “Design, synthesis and biological evaluation of piperazine analogues as CB1 cannabinoid receptor ligands” (Bioorg Med Chem, 2008).

The target of experiment [1] is Cannabinoid receptor 1 (Rattus norvegicus, UniProt P20272). In words: Displacement of [3H]CP-55940 from CB1 receptor in Sprague-Dawley rat cerebella membrane. In a few lines: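 Male Sprague–Dawley rat (200–300 g) cerebellar membranes incubated with 3 nM [3H]CP55,940 and varied ligand concentrations in TME buffer with 0.5% fatty-acid-free BSA, 1 h at 30 °C. Filtered over PEI-soaked GF/B filters, washed five times with ice-cold buffer containing 0.1% BSA, then counted by liquid scintillation. IC50 from single determinations.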
Chain of Cannabinoid receptor 1 (Rattus norvegicus, UniProt P20272) (P20272 whole entry): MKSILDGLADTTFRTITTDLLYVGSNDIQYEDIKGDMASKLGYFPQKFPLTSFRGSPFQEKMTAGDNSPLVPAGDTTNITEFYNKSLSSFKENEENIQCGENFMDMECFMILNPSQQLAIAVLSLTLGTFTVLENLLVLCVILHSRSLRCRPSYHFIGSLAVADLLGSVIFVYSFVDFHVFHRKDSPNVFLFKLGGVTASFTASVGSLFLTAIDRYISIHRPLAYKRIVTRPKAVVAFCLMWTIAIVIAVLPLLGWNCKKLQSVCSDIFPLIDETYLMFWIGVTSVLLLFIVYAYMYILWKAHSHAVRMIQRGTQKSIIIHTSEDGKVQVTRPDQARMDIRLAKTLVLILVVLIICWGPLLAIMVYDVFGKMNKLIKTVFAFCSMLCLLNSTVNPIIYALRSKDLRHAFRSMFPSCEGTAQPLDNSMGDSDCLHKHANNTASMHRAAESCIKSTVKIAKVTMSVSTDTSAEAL
On the technique in general: Displacement assays read how much labelled ligand stays bound in the presence of the test substance.

The target of a further experiment is Cannabinoid receptor 2 (Homo sapiens, UniProt P34972). In words: Displacement of [3H]WIN-55212-2 from human CB2 receptor expressed in CHOK1 cells. It counts as cell-based, CHO-K1. In a few lines: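 Membranes were from CHO K-1 cells transfected with human CB2. They were incubated with 3 nM [3H]WIN55,212-2 and varied ligand concentrations in TME/0.5% fatty-acid-free BSA, 1 h at 30 °C. Bound ligand was separated on 0.1% PEI-soaked GF/B filters, washed five times with ice-cold 0.1% BSA buffer, and counted by scintillation. IC50 from single determinations.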
Chain of Cannabinoid receptor 2 (P34972 whole entry): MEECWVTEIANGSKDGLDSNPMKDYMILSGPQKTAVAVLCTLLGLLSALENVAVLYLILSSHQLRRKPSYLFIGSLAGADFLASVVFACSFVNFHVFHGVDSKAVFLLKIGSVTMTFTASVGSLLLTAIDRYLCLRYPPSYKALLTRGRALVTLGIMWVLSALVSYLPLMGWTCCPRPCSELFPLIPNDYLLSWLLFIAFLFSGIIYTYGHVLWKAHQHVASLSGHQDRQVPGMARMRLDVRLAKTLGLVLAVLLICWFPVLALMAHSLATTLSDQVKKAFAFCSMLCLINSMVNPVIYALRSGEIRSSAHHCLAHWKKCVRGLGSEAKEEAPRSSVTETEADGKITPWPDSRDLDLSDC

The target of experiment [2] is Cannabinoid receptor 1 (Homo sapiens, UniProt P21554). In words: Antagonist activity at human CB1 receptor expressed in CHOK1 cells by luciferase assay. It counts as functional, cell-based, CHO-K1.
Chain of Cannabinoid receptor 1 (Homo sapiens, UniProt P21554) (P21554 whole entry): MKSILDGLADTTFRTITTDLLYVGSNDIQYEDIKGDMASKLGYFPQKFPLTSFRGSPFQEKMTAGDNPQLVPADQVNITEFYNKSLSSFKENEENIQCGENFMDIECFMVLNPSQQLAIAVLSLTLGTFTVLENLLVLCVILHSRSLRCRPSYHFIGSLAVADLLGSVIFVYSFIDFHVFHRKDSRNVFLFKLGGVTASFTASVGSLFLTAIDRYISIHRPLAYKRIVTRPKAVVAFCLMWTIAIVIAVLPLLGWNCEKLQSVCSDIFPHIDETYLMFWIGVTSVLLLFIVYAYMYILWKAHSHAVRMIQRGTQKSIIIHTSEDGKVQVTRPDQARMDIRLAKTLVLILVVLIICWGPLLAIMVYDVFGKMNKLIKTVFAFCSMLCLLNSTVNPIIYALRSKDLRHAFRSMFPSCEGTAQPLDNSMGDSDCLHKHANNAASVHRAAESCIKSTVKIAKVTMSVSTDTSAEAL

A value given as a limit tells only on which side of the number the result lay.

For orientation: IC50 means the midpoint of a concentration-inhibition curve. High values mean a need for much substance, low ones inhibition by little substance. Consider `CC(C)(C)NC(=O)N1CCN(C(c2ccc(Cl)cc2)c2ccccc2Cl)CC1` (stereo not drawn), for which the IC50 at Cannabinoid receptor 1 [1] turned out to be 122 nM; at Cannabinoid receptor 2 it was 4820 nM; against Cannabinoid receptor 1 [2], 443 nM.

`CC(C)(C)NC(=O)N1CCN(C(c2ccc(Cl)cc2)c2cccc(Cl)c2Cl)CC1` (stereo not drawn): the IC50 on Cannabinoid receptor 1 [1] is 783 nM; at Cannabinoid receptor 2, over 10000 nM; on Cannabinoid receptor 1 [2] it was 316 nM.

Consider `Cc1ccccc1C(c1ccc(Cl)cc1)N1CCN(C(=O)NC2CCCCCC2)CC1` (stereo not drawn), for which the values for the IC50 at Cannabinoid receptor 1 [1], on Cannabinoid receptor 2 and against Cannabinoid receptor 1 [2] were 151 nM, over 10000 nM and 163 nM, respectively.

As to `O=C(NC1CCCCC1)N1CCN(C(c2ccc(Cl)cc2)c2ccc(Cl)cc2)CC1`, the IC50 on Cannabinoid receptor 1 [1] is 914 nM.

On to `Cc1ccccc1C(c1ccc(Cl)cc1)N1CCN(C(=O)NC2CCCCC2)CC1` (stereo not drawn), for which the IC50 on Cannabinoid receptor 1 [1] was 248 nM; at Cannabinoid receptor 2, over 10000 nM; at Cannabinoid receptor 1 [2], 195 nM.

In the case of `O=C(NC1CCCCCC1)N1CCN(C(c2ccc(Br)cc2)c2ccccc2Cl)CC1` (stereo not drawn), the concentration for half-maximal inhibition (IC50) is 82.3 nM on Cannabinoid receptor 1 [1], over 10000 nM at Cannabinoid receptor 2 and 49.4 nM on Cannabinoid receptor 1 [2].

Regarding `O=C(NCC1CCCCC1)N1CCN(C(c2ccc(Cl)cc2)c2ccccc2Cl)CC1` (stereo not drawn), the results for the IC50 at Cannabinoid receptor 1 [1], on Cannabinoid receptor 2 and against Cannabinoid receptor 1 [2] were 189 nM, over 10000 nM and 273 nM, respectively.

For `O=C(NC1CCCCCC1)C(=O)N1CCN(C(c2ccc(Cl)cc2)c2ccccc2Cl)CC1` (stereo not drawn), on Cannabinoid receptor 1 [1], the IC50 is 229 nM.

`O=C(NC1CCCCCC1)N1CCN(C(c2ccc(Cl)cc2)c2ccc(Cl)cc2Cl)CC1` (stereo not drawn): the 50% inhibitory concentration (IC50) was 89.2 nM on Cannabinoid receptor 1 [1], over 10000 nM at Cannabinoid receptor 2 and 729 nM against Cannabinoid receptor 1 [2].

In the case of `O=C(NC1CCCCCC1)N1CCN(C(c2ccc(Cl)cc2)c2cccc(Cl)c2Cl)CC1` (stereo not drawn), the results for the IC50 at Cannabinoid receptor 1 [1], at Cannabinoid receptor 2 and against Cannabinoid receptor 1 [2] were 158 nM, over 10000 nM and 424 nM, respectively.

`O=C(C1CCC1)N1CCN(C(c2ccc(Cl)cc2)c2ccc(Cl)cc2)CC1` came in with an IC50 on Cannabinoid receptor 1 [1] of 1070 nM.

With `Cc1ccccc1C(c1ccc(Cl)cc1)N1CCN(C(=O)NC(C)(C)C)CC1` (stereo not drawn), the values for the IC50 at Cannabinoid receptor 1 [1], at Cannabinoid receptor 2 and on Cannabinoid receptor 1 [2] were 680 nM, over 10000 nM and 334 nM, respectively.

Turning to `O=C(NCC1CCCCC1)N1CCN(C(c2ccc(Cl)cc2)c2ccc(Cl)cc2Cl)CC1` (stereo not drawn), the IC50 is 262 nM on Cannabinoid receptor 1 [1], over 10000 nM on Cannabinoid receptor 2 and 1040 nM at Cannabinoid receptor 1 [2].

On to `O=C(NC1CCCCC1)C(=O)N1CCN(C(c2ccc(Cl)cc2)c2ccccc2Cl)CC1` (stereo not drawn), for which the IC50 on Cannabinoid receptor 1 [1] is 226 nM.

With `O=C(NC1CCCCC1)N1CCN(C(c2ccc(Br)cc2)c2ccccc2Cl)CC1` (stereo not drawn), the IC50 at Cannabinoid receptor 1 [1] is 103 nM; at Cannabinoid receptor 2, over 10000 nM; at Cannabinoid receptor 1 [2] it was 62.8 nM.

For `O=C(NCC1CCCCC1)N1CCN(C(c2ccc(Br)cc2)c2ccccc2Cl)CC1` (stereo not drawn), the IC50 at Cannabinoid receptor 1 [1] is 127 nM; at Cannabinoid receptor 2, over 10000 nM; on Cannabinoid receptor 1 [2], 146 nM.

In the case of `O=C(NC1CCCCCC1)N1CCN(C(c2ccc(Cl)cc2)c2ccccc2C(F)(F)F)CC1` (stereo not drawn), the IC50 at Cannabinoid receptor 1 [1] is 141 nM; on Cannabinoid receptor 2, over 10000 nM; on Cannabinoid receptor 1 [2], 204 nM.

`Cc1ccccc1C(c1ccc(Cl)cc1)N1CCN(C(=O)NCC2CCCCC2)CC1` (stereo not drawn): the results for the IC50 at Cannabinoid receptor 1 [1], on Cannabinoid receptor 2 and against Cannabinoid receptor 1 [2] were 291 nM, over 10000 nM and 340 nM, respectively.

On to `O=C(NC1CCCCC1)N1CCN(C(c2ccc(Cl)cc2)c2cccc(Cl)c2Cl)CC1` (stereo not drawn), for which the IC50 on Cannabinoid receptor 1 [1] was 186 nM; on Cannabinoid receptor 2, over 10000 nM; against Cannabinoid receptor 1 [2], 441 nM.

As for `O=C(NCC1CCCCC1)N1CCN(C(c2ccc(Cl)cc2)c2ccccc2C(F)(F)F)CC1` (stereo not drawn), the IC50 at Cannabinoid receptor 1 [1] is 526 nM; on Cannabinoid receptor 2, over 10000 nM; on Cannabinoid receptor 1 [2], 798 nM.

At Cannabinoid receptor 1 [1], `CCCCCC(=O)N1CCN(C(c2ccc(Cl)cc2)c2ccc(Cl)cc2Cl)CC1` (stereo not drawn) gave an IC50 of 257 nM.

For `CCCCCC(=O)N1CCN(C(c2ccc(Cl)cc2)c2ccc(Cl)cc2)CC1`, the IC50 on Cannabinoid receptor 1 [1] was 1150 nM.

Consider `O=C(NC1CCCCCC1)N1CCN(C(c2ccc(Cl)cc2)c2ccccc2Cl)CC1` (stereo not drawn), for which the IC50 at Cannabinoid receptor 1 [1] was 66.5 nM; at Cannabinoid receptor 2, over 10000 nM; at Cannabinoid receptor 1 [2], 226 nM.

With `O=C(NC1CCCCC1)N1CCN(C(c2ccc(Cl)cc2)c2ccc(Cl)cc2Cl)CC1` (stereo not drawn), the values for the IC50 at Cannabinoid receptor 1 [1], at Cannabinoid receptor 2 and against Cannabinoid receptor 1 [2] were 104 nM, over 10000 nM and 367 nM, respectively.

The compound `CC(C)(C)NC(=O)N1CCN(C(c2ccc(Cl)cc2)c2ccccc2C(F)(F)F)CC1` (stereo not drawn) gave an IC50 at Cannabinoid receptor 1 [1] of 2050 nM.

Compound `O=C(C1CCCCC1)N1CCN(C(c2ccc(Cl)cc2)c2ccc(Cl)cc2)CC1` had an IC50 on Cannabinoid receptor 1 [1] of 1390 nM.

In the case of `CC(C)(C)NC(=O)N1CCN(C(c2ccc(Br)cc2)c2ccccc2Cl)CC1` (stereo not drawn), the half-maximal inhibitory concentration (IC50) came out at 237 nM at Cannabinoid receptor 1 [1], 4950 nM on Cannabinoid receptor 2 and 286 nM against Cannabinoid receptor 1 [2].

`CC(C)(C)NC(=O)N1CCN(C(c2ccc(Cl)cc2)c2ccc(Cl)cc2Cl)CC1` (stereo not drawn): the IC50 on Cannabinoid receptor 1 [1] stood at 2000 nM.

In turn, `O=C(NCC1CCCCC1)N1CCN(C(c2ccc(Cl)cc2)c2cccc(Cl)c2Cl)CC1` (stereo not drawn) had an IC50 at Cannabinoid receptor 1 [1] of 2000 nM.

As to `O=C(NC1CCCCC1)N1CCN(C(c2ccc(Cl)cc2)c2ccccc2Cl)CC1` (stereo not drawn), the IC50 is 72.8 nM on Cannabinoid receptor 1 [1], over 10000 nM on Cannabinoid receptor 2 and 128 nM at Cannabinoid receptor 1 [2].

Regarding `O=C(NC1CCCCC1)N1CCN(C(c2ccc(Cl)cc2)c2ccccc2C(F)(F)F)CC1` (stereo not drawn), the IC50 was 163 nM on Cannabinoid receptor 1 [1], over 10000 nM at Cannabinoid receptor 2 and 186 nM on Cannabinoid receptor 1 [2].
